Assay results: ChEMBL document CHEMBL1147081, “Structure of the deacetylase LpxC bound to the antibiotic CHIR-090: Time-dependent inhibition and specificity in ligand binding” (Proc Natl Acad Sci U S A, 2007)
The source made the active and inactive calls. No cut-off for these calls is given here.

Tests used:
Rhizobium leguminosarum [1] = assay: Ratio of Kcat to Km of Rhizobium leguminosarum LpxC
Procedure, shortened: (§1)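 Wild-type and site-directed mutant LpxC (E. coli, R. leguminosarum) expressed and purified, then assayed by a previously described method. Substrate was UDP-3-O-(R-3-hydroxymyristoyl)-N-acetylglucosamine, varied for Michaelis–Menten analysis. KM and kcat came from data sets pooling multiple independent experiments.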

Rhizobium leguminosarum [2] = assay: Inhibition of Rhizobium leguminosarum LpxC at 0.5 uM
Rhizobium leguminosarum [3] = assay: Activity of Rhizobium leguminosarum LpxC; procedure, shortened: as §1
[4] = biological target: T1, UDP-3-O-acyl-N-acetylglucosamine deacetylase (Aquifex aeolicus (strain VF5)) (UniProt O67648); assay: Inhibition of Aquifex aeolicus LpxC
T1 sequence (whole entry): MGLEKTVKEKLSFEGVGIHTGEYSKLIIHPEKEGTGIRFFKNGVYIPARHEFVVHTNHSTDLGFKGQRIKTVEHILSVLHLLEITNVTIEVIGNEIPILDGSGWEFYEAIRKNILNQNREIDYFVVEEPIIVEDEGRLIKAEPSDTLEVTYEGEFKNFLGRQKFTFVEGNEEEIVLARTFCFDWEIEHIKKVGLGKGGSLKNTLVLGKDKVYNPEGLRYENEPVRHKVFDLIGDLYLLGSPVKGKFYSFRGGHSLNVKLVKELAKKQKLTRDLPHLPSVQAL

[5] = biological target: T2, UDP-3-O-acyl-N-acetylglucosamine deacetylase (Escherichia coli K-12) (UniProt P0A725); assay: Inhibition of Escherichia coli LpxC at 4 nM
T2 sequence (whole entry): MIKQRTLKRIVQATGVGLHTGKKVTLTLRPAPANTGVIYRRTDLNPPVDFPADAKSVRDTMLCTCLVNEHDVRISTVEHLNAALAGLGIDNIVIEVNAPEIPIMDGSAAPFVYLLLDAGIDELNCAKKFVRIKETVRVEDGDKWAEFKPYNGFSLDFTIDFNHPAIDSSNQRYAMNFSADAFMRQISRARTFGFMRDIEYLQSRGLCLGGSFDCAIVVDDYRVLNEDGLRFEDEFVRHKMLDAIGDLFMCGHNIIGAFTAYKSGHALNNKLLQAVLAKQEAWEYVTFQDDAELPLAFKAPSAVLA

C[C@@H](O)[C@H](NC(=O)c1ccc(C#Cc2ccc(CN3CCOCC3)cc2)cc1)C(=O)NO
kcat/Km (Rhizobium leguminosarum [1]): 3.5 10^6/M/s
inhibition (Rhizobium leguminosarum [2]): 50%
Km (Rhizobium leguminosarum [3]): 4.8 µM
kcat (Rhizobium leguminosarum [3]): 1.7 s⁻¹
Activity [4]: Active
inhibition [5]: > 75%
